In the library only some 2% were active in any assay of this set; here they are far more common.
GPR7 antag = GPR7 receptor antagonists, primary screen, cell-based, fluorescence, single concentration | Neuropeptides B/W receptor type 1 (Homo sapiens), P48145 | GPR7-expressing cells, fluorescence antagonist assay | inhibition, % at 4.4 µM | 290,000 compounds, 1.1% hits; in the data active = inhibition above about 16%, passing the limit was not always enough;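 note: cells stimulated with the agonist NPW; 0% = agonist with vehicle and 100% = vehicle without agonist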
Target sequence (P48145 whole entry, looked up): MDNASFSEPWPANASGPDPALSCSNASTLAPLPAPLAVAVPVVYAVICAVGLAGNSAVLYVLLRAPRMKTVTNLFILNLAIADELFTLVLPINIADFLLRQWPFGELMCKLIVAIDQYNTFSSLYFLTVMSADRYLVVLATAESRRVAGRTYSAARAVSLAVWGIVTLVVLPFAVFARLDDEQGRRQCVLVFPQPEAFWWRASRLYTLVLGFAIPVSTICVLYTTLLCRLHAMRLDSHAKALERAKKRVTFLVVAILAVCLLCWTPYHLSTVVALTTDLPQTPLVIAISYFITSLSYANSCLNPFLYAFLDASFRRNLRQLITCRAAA
CRFBP-R2 agonist = agonists of CRF-BP/CRF-R2 complex, primary screen, cell-based, HEK293, calcium dye fluorescence, uHTS. CRF-binding protein / CRF receptor 2 complex (human). 350,000 compounds, 0.46% hits. activation, % at 13.2 µM. AID 588473, 2011. calcium dye fluorescence (FLIPR); percent of saturating CRF peptide response;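 active = activation of at least 50%, plus an integration ratio under a set limit after plate pattern correction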;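 note: plate controls were neutral control wells without compound for no effect and CRF at EC100 for full effect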
CRFBP-R2 block = antagonists of CRF-BP/CRF-R2 complex, primary screen, cell-based, HEK293, calcium dye fluorescence, uHTS; inhibition, % at 11.8 µM; 350,000 compounds, 0.59% hits; AID 588475, 2011; CRF-induced calcium fluorescence;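 active = inhibition of the ligand-induced calcium signal above about 50% at the single tested concentration, limit read from the data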
TRPN1 ag = zebrafish TRPN1 channel agonists, primary screen, cell-based, HEK293, calcium fluorescence; activation, % at 3 µM; HEK293 zebrafish TRPN1-YFP, Fluo-8 calcium fluorescence; 100% = response to 87 µM carbachol; 220,000 compounds, 0.18% hits; transient receptor potential cation channel N1 (TRPN1/NompC), Danio rerio;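 active = activation above its plate's cutoff, the mean activation of test wells on that plate plus 3 SD, cut at about 19% in these data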;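 note: 0% = DMSO alone and 100% = 87 µM carbachol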
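System: zebrafish TRPN1-YFP in HEK293 cells / Dosing: 3 µM single point / Timing: dye loading 1 h at 37 °C, then 30 min room temperature / Signal: Fluo-8 calcium fluorescence, excitation 470-495 nm, emission 515-575 nm / Read-out basis: percent activation from peak over basal fluorescence ratio, control-normalized / Control set: high carbachol 87 µM, low DMSO alone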
TRPML3 ag = human TRPML3 channel agonists, primary screen, cell-based, HEK293 TRPML3-YFP, Fluo-8 calcium fluorescence, 3 µM; AID 1448, 2008; Mucolipin-3 (Homo sapiens), Q8TDD5; 100% = the carbachol control signal; 220,000 compounds, 0.29% hits; activation, % at 3 µM;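 active = activation above its plate's cutoff, the mean activation of the plate's test wells plus 3 SD, cut at about 12% in these data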;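 note: 0% = DMSO only wells and 100% = carbachol wells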
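Test system – HEK293 line with stable expression of human TRPML3-YFP channel · Control set – carbachol 87 µM final as high control (100%), DMSO as low control (0%) · Signal – Fluo-8 calcium dye fluorescence, ex 470-495, em 515-575 nm · Incubation – 1-h 37 °C dye load, 5-s basal, 120-s post-compound reads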
* marks the source's active call; other numbers are inactive results; · = no result given; + = active, no number.

SMILES	GPR7 antag	CRFBP-R2 agonist	CRFBP-R2 block	TRPN1 ag	TRPML3 ag
CCOc1ccc(N(CC(=O)NCC2CCCO2)C(=O)CCC(=O)Nc2nccs2)cc1 (configuration not stated)	-1	2	52*	2	1
COC(=O)c1cnc(N)s1	·	1	-1	·	·
COc1ccc2[nH]c3c(c2c1)CCN1C(=O)N([C@@H](C)C(=O)NCc2ccccc2)C(=O)[C@]31C	8	0	7	·	·
CC(=O)N(CCC(c1ccccc1)c1ccco1)Cc1cccs1 (configuration not stated)	-7	-2	30	-1	-1
O=C(Nc1cc(C(F)(F)F)cc(C(F)(F)F)c1)Nc1cnn(-c2ccc([N+](=O)[O-])cc2)c1C(F)(F)F	-6	58*	-29	-2	1
Fc1cccc(CSc2ncnc3c2ncn3C2CCCCO2)c1 (configuration not stated)	·	2	6	·	·
Cc1nc(C)n(CC(C)C(=O)N2CCN(S(=O)(=O)c3ccccc3)CC2)n1 (configuration not stated)	-6	0	3	·	·
Cc1ccc(S(=O)(=O)c2c(N)n(Cc3ccco3)c3nc4ccccc4nc23)cc1C	0	48	-39	1	1
N#CNC(=Nc1cccc(F)c1)SCc1ccccc1F	2	48	85*	16	9
O=C(Nc1ccncc1)c1ccc(Cl)c(S(=O)(=O)N2CCCC2)c1	·	0	-3	·	·
CN(NC(=O)Nc1ccccc1)c1cnn(C)c(=O)c1Cl	-11	3	120*	1	1
O=C(O)c1cccc(-n2nnnc2SCc2ccccn2)c1	19*	1	-1	2	1
Cc1ccc(S(=O)(=O)/N=C2/NC(=O)/C(=C\c3cc(Br)cc(Br)c3O)S2)cc1	16	77*	-77	·	·
CCCn1c(=O)c2ccccc2n2c(SCC(=O)NCc3cccs3)nnc12	18*	2	6	-1	0
Nc1cc(OC(=O)c2ccco2)nn1S(=O)(=O)c1ccc(F)cc1	13	-1	58*	-1	0
CCCC(=O)N(Cc1cc2cccc(C)c2[nH]c1=O)c1ccccc1OC	21*	-2	-30	5	1
Fc1ccc(C(c2nnnn2Cc2cccs2)N2CCN(C3CCCC3)CC2)cc1 (configuration not stated)	7	-1	4	0	0
Cc1ccc(Nc2nc(NCc3ccco3)c3ccccc3n2)cc1	34*	7	-15	5	10
COc1ccc(NC(=S)NCc2cccnc2)cc1OC	-8	0	4	0	1
CCOc1cccc(C2C(C(=O)c3ccc(C)o3)=C(O)C(=O)N2Cc2ccncc2)c1 (configuration not stated)	-3	0	-4	0	1
CN(C)c1ccc(/C=C/C(=O)c2cccc(Br)c2)cc1	14	278*	-346	163*	92*
Cc1cc(C)cc(NC(=O)Cn2nnc(C(=O)NCc3ccc(F)cc3)c2N)c1	-4	6	76*	·	·
CCCCOc1ccc2c(c1)/C(=C(\C(Cl)=C(Cl)Cl)[N+](=O)[O-])N2	-7	0	68*	0	1
CCOc1ccc(C(=O)Nc2cnn(Cc3ccc(Cl)c(Cl)c3)c2)cc1	-13	5	73*	1	0
COc1cc2c(cc1OC)CN(C1CCC(C(C)(C)C)CC1)CC2 (configuration not stated)	·	0	15	·	·
SMILES	GPR7 antag	CRFBP-R2 agonist	CRFBP-R2 block	TRPN1 ag	TRPML3 ag
O=C(Nc1cccc(C(F)(F)F)c1)Oc1ccc(Cl)c2cccnc12	32*	0	6	12	3
O=C(c1ccco1)N1N=C(C2CCCCC2)CC1(O)C(F)(F)F (configuration not stated)	-22	-1	-10	-1	-1
O=C(Nc1ccccc1C(=O)Nc1nnc(C(F)(F)F)s1)c1ccccc1	-11	60*	37	6	4
CCc1ccc(-c2nc(SCC(=O)N(CC)C3CCS(=O)(=O)C3)n[nH]2)cc1 (configuration not stated)	·	3	6	·	·
S=C(NCc1ccncc1)Nc1cccc(Cl)c1	-12	1	4	1	1
CCOc1ccc(NC(=S)N2CCC(C(=O)c3ccc(OC)cc3)CC2)cc1	·	-2	11	·	·
CCN(CC)c1ccc(/C=C(/C#N)c2nc3ccc(C)cc3[nH]2)c(OC(C)C)c1	38*	176*	-180	30*	23*
O=C(Nc1ccc([N+](=O)[O-])cc1)Nc1ccc(Cl)cc1F	9	32	8	1	2
COc1cc(S(=O)(=O)Nc2ccc(C)cc2)ccc1N=Cc1c(C)[nH]n(-c2ccc(C)cc2)c1=O	-6	-2	-2	0	0
COc1ccc(S(=O)(=O)N(CC(C)C)C2CCS(=O)(=O)C2)cc1OC (configuration not stated)	·	0	71*	·	·
COC1C(CO)OC(n2c3c(Cl)cccc3c3c4c(c5c6cccc(Cl)c6[nH]c5c32)C(=O)NC4=O)C(O)C1O (configuration not stated)	·	67*	-75	·	·
N#C/C(=C\c1ccc(N2CCOCC2)o1)C(=O)Nc1ccc(O)cc1	7	125*	-117	10	4
O=C(NCc1ccc(F)cc1)c1cc2c(s1)CS(=O)(=O)C2	5	-1	7	·	·
CC(C)COc1nc2c(c(=O)n(C)c(=O)n2C)n1C	+	-3	-4	0	-1
CCOc1cc(C=C2C(=O)c3ccccc3C2=O)ccc1OCC(=O)Nc1ccc(C)cc1	-3	113*	-107	0	0
COc1ccc(CN2CCS(=O)(=O)CC2)cc1OC	6	5	64*	2	1
CN(c1ccccc1)S(=O)(=O)c1ccc(C(=O)N2CCc3ccccc3C2)cc1	20*	1	4	8	2
C=CCOC(=O)C(C#N)c1nc2ccccc2nc1N1CCN(c2ccccc2OCC)CC1 (configuration not stated)	-2	2	53*	2	1
NC(=O)C1CCN(CC(=O)Nc2ccc(S(=O)(=O)N3CCOCC3)cc2)CC1	-18	1	13	·	·
COc1ccc(OC)c(S(=O)(=O)Nc2ccccc2SC)c1	14*	-1	-2	-2	0
CN(C)C(=O)C1Cc2ccccc2CN1S(=O)(=O)c1cccs1 (configuration not stated)	-10	-2	-1	-1	0
COc1ccc(/C=N\NC(=O)c2cc(O)c(O)c(O)c2)cc1COc1ccc(C(=O)OCC(C)C)cc1	26	1	9	·	·
Cc1cc(/C=C2\C(=N)N3N=C(CC(=O)N4CCOCC4)SC3=NC2=O)c(C)n1-c1ccccc1	-1	2	-13	·	·
CSc1nnc(C)c(/C=C/Nc2ccc(C)cc2)n1	-14	105*	-145	3	2
O=C(Nc1ccc(C(O)(C(F)(F)F)C(F)(F)F)cc1)c1ccc(Cl)c([N+](=O)[O-])c1	43*	-1	-4	2	0

From PubChem BioAssay
